Data: article PMC2908029 (Current radiopharmaceuticals, 2010)
Where “and” joins values, the source holds several entries; their conditions need not be identical. Equal values may be shown once. Blank lines part the entries; values can stand above or below the molecule they belong to.

What was measured:
brain 5-HT1A receptors [1] = assay: PET imaging of [11C]S14506 in monkey; assay type: in vivo, rhesus monkey
human 5-HT1A receptors = details: recombinant Chinese hamster ovary cells, room temperature; cited from earlier work
5-HT1A receptors = details: cited from earlier work
brain 5-HT1A receptors [2] = molecular target: T1, brain 5-HT1A receptors (Rattus norvegicus, UniProt P19327); assay: PET imaging of [11C]S14506 in rat; assay type: in vivo, Sprague-Dawley rat; details: i.v.
T1 sequence (P19327 1-422): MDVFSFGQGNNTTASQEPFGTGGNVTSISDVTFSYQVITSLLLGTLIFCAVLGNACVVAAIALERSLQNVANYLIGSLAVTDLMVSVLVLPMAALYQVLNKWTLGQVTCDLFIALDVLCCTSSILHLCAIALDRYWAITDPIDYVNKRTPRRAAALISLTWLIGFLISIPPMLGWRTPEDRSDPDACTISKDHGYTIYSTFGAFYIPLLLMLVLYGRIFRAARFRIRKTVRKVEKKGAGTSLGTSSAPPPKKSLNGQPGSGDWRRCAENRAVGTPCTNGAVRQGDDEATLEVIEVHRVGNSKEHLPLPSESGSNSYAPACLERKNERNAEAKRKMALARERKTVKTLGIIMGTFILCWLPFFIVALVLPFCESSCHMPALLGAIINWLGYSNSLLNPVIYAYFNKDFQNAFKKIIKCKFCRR

Stability in whole blood = assay type: in vitro ADME; details: rat whole blood in vitro, 125 min, room temperature
Plasma protein binding = assay type: in vitro ADME; details: rat plasma
[3] = Distribution between blood components; assay type: in vitro ADME; details: rat, without hematocrit correction
How it was run: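 [18F]-labelled test compound (0.8 μCi) added to heparinized rat whole blood (from cardiac puncture) in duplicate tubes and incubated at room temperature for 27 min. Blood centrifuged at 1800 × g for 3 min, plasma separated, and all fractions γ-counted. Percent radioactivity in plasma and in cells reported without hematocrit correction.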

[4] = Emergence of radiometabolites in monkey plasma; assay type: in vivo, rhesus monkey; details: over the PET study
brain 5-HT1A receptors [5] = assay: PET imaging of [18F]S14506 in monkey; assay type: in vivo, rhesus monkey; details: absence of radioactivity accumulation in skull
[6] = Ex vivo biodistribution and radiometabolite composition of [18F]S14506 in rat; design: species or system Sprague-Dawley rat
[7] = Effect of cyclosporin A on rat plasma and brain levels of [18F]S14506; assay type: in vivo; details: 30 min after administration
[8] = Stability in sodium phosphate buffer; assay type: physicochemical; details: sodium phosphate buffer (0.15 M), room temperature, 2.5 h

Molecule: COc1ccc2cccc(N3CCN(CCNC(=O)c4ccc(F)cc4)CC3)c2c1 [S14506, 1-[2-(4-fluorobenzoylamino)ethyl]-4-(7-methoxynaphthyl)piperazine, reference compound]
- time required for a 50% decrease in cerebellar radioactivity (brain 5-HT1A receptors [1]; monkey, cerebellar time-activity curves (non-specific binding)): > 32 min
- off rate from human 5-HT1A receptors (human 5-HT1A receptors): 0.029 min⁻¹

Molecule: COc1ccccc1N1CCN(CCCCn2ncc(=O)n(C)c2=O)CC1 [[^11C]CUMI-101, [O-methyl-^11C]2-(4-(4-(2-methoxyphenyl)piperazin-1-yl)butyl)-4-methyl-1,2,4-triazine-3,5(2H,4H)dione]
- Ki (5-HT1A receptors; read-out: Ki, 5-HT1A receptor affinity): 150 pM

Molecule: [11CH3]Oc1ccc2cccc(N3CCN(CCNC(=O)c4ccc(F)cc4)CC3)c2c1 [[^11C]S14506]
- peak whole brain radioactivity (brain 5-HT1A receptors [2]; rat pre-treated with cyclosporin A 25 mg/kg): ~ 310 % SUV
- peak whole brain radioactivity (brain 5-HT1A receptors [2]; rat pre-treated with cyclosporin A 50 mg/kg): ~ 350 % SUV
- peak whole brain radioactivity (brain 5-HT1A receptors [2]; rat, baseline, at 2 min): 210 % SUV and ~ 210 % SUV
- peak brain radioactivity (brain 5-HT1A receptors [1]; monkey pre-treated with tariquidar 4 mg/kg, i.v., 30 min before): 240 % SUV and ~ 240 % SUV
- peak whole brain radioactivity (brain 5-HT1A receptors [1]; monkey, baseline, i.v., at 7 min): ~ 170 % SUV
- unchanged radioligand after incubation with whole blood (Stability in whole blood): > 99.5%
- free in plasma (plasma protein binding) (Plasma protein binding): 0.52%
- whole blood distribution to cellular components [3]: 40.9%
- whole blood distribution to plasma [3]: 59.1%
- maximal share of the second (minor) radiometabolite in plasma radioactivity [4]: ≤ 3.1%

- radiodefluorination (brain 5-HT1A receptors [5]): not radiodefluorinated
- free in plasma (plasma protein binding) (Plasma protein binding): 0.61%
- whole blood distribution to cellular components [3]: 25.8%
- whole blood distribution to plasma [3]: 74.2%
- Composition (%) of radioactivity, Cerebellum ([6]; 30 min after administration of [18F]S14506, n = 1 rat): 93.9%
- Composition (%) of radioactivity, Remainder of brain ([6]; 30 min after administration of [18F]S14506, n = 2 rats): 97.2 ± 0.20%
- Composition (%) of radioactivity, Plasma ([6]; 30 min after administration of [18F]S14506, n = 3 rats (mean ± SD)): 38.6 ± 0.17%
- [18F]S14506 concentration (%SUV), Remainder of brain ([7]; Control): 141 %SUV
- [18F]S14506 concentration (%SUV), Remainder of brain ([7]; Cyclosporin A treated (50 mg/kg, i.v.)): 211 %SUV
- stability to incubation in buffer [8]: stable
Molecule: COc1ccc2cccc(N3CCN(CCNC(=O)c4ccc([18F])cc4)CC3)c2c1 [[^18F]S14506]

Molecule: WAY-100635
- Kd (5-HT1A receptors; read-out: Kd, 5-HT1A receptor affinity): 100 pM
